We go through two molecules from ChEMBL document CHEMBL1268917, “Synthesis and biological evaluation of radio-iodinated benzimidazoles as SPECT imaging agents for NR2B subtype of NMDA receptor” (Bioorg Med Chem, 2010).

Series [1] deals with Glutamate receptor ionotropic, NMDA 2B (Rattus norvegicus) (UniProt Q00960). The experiment in a line: Binding affinity to NR2B receptor in rat cerebellum at 0.09 to 0.14 nM after 30 mins by autoradiography in presence of DTG relative to control. The series is classed as tissue-based. Conditions: tested as the 125I-labelled form. A digest of the protocol:
(§1)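 Rinsed three times 3 min in cold buffer with 1% BSA, dipped in cold water, air-dried, exposed to imaging plates; PSL per mm² in ROIs. Expressed as % control binding; at least triplicate slices from three rats.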

Series [2] in a line: Octanol-buffer partition coefficient, log D of the compound at pH 7.4. The series is classed as physicochemical.
The target of series [3] is Glutamate receptor ionotropic, NMDA 2B (Rattus norvegicus) (UniProt Q00960). The series can be described thus: Binding affinity to NR2B receptor in rat hippocampus at 0.09 to 0.14 nM after 30 mins by autoradiography in presence of prazosin relative to control. Format: tissue-based. Conditions: tested as the 125I-labelled form. In a few lines: as §1
Glutamate receptor ionotropic, NMDA 2B (Rattus norvegicus), sequence (Q00960 27-1482 limits assumed): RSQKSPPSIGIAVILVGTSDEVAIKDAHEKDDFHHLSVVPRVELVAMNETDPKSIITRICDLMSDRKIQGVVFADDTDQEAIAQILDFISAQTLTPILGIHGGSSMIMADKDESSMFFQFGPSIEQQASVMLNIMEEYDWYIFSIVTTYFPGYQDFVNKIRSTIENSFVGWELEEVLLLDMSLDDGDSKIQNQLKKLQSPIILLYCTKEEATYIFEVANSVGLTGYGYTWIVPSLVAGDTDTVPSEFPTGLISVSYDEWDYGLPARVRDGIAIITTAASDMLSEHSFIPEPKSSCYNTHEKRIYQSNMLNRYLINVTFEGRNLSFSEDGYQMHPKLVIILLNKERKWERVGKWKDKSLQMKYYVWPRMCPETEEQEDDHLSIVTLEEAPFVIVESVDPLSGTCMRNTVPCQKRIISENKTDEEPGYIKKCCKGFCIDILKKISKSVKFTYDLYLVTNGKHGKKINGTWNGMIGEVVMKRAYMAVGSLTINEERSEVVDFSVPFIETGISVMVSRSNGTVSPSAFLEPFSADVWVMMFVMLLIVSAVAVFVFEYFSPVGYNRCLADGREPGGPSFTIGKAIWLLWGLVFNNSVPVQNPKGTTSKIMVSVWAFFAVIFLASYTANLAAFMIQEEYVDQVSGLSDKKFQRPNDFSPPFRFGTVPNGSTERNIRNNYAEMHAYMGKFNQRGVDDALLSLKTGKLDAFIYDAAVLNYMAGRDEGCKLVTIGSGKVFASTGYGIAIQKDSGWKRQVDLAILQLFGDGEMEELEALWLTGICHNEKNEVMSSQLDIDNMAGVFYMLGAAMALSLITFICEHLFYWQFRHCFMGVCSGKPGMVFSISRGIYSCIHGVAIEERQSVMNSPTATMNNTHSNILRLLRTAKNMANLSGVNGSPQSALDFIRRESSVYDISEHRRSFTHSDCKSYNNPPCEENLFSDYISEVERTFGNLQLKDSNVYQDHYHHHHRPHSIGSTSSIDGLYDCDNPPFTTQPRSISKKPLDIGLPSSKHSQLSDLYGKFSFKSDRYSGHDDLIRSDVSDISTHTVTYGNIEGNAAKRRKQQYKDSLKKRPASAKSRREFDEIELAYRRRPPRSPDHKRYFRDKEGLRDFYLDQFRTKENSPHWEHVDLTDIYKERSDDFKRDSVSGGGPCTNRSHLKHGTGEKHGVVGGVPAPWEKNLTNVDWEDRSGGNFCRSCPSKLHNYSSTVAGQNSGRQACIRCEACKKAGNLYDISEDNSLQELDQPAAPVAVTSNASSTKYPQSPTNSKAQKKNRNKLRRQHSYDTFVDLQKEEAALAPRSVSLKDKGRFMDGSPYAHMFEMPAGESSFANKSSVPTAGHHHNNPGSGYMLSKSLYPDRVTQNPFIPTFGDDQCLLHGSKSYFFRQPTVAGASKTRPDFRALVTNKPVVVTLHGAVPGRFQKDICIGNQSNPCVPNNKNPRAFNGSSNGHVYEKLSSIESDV
The target is the same in series [4]. The experiment in a line: Binding affinity to NR2B receptor in rat cerebral cortex at 0.09 to 0.14 nM after 30 mins by autoradiography in presence of prazosin relative to control. The series is classed as tissue-based. Conditions: tested as the 125I-labelled form. In a few lines:
as §1

The target is the same in series [5]. The series can be described thus: Binding affinity to NR2B receptor in rat cerebellum at 0.09 to 0.14 nM after 30 mins by autoradiography in presence of prazosin relative to control. Format: tissue-based. The settings on record: tested as the 125I-labelled form. In a few lines: as §1
The target is the same in series [6]. The experiment in a line: Binding affinity to NR2B receptor in rat cerebral cortex at 0.09 to 0.14 nM after 30 mins by autoradiography in presence of DTG relative to control. The series is classed as tissue-based. Conditions: tested as the 125I-labelled form. A digest of the protocol: as §1
Series [7] shares this target. The series can be described thus: Binding affinity to NR2B receptor in rat hippocampus at 0.09 to 0.14 nM after 30 mins by autoradiography in presence of DTG relative to control. The series is classed as tissue-based. The settings on record: tested as the 125I-labelled form. A digest of the protocol: as §1
Series [8] shares this target. The series can be described thus: Binding affinity to NR2B receptor in rat cerebral cortex at 0.09 to 0.14 nM after 30 mins by autoradiography in presence of Ro-256981 relative to control. The series is classed as tissue-based. The settings on record: tested as the 125I-labelled form. A digest of the protocol: as §1
Series [9] shares this target. The experiment in a line: Binding affinity to NR2B receptor in rat cerebellum at 0.09 to 0.14 nM after 30 mins by autoradiography in presence of Ro-256981 relative to control. Format: tissue-based. Conditions: tested as the 125I-labelled form. In a few lines:
as §1

Series [10] addresses Glutamate receptor ionotropic, NMDA 2B (Rattus norvegicus, UniProt Q00960). The series can be described thus: Displacement of [3H]ifenprodil from NR2B receptor in rat cortical synaptic membranes. Format: cell membranes, Membrane.
Series [11] can be described thus: Lipophilicity, log P of the compound. The series is classed as physicochemical. Conditions: octanol/water.
In series [12] the target is Glutamate receptor ionotropic, NMDA 2B (Rattus norvegicus) (UniProt Q00960). The experiment in a line: Binding affinity to NR2B receptor in rat hippocampus at 0.09 to 0.14 nM after 30 mins by autoradiography in presence of Ro-256981 relative to control. Format: tissue-based. Conditions: tested as the 125I-labelled form. In a few lines:
as §1

SMILES strings stand for the structures.

Glutamate receptor ionotropic, NMDA 2B, sequence (Q00960 whole entry): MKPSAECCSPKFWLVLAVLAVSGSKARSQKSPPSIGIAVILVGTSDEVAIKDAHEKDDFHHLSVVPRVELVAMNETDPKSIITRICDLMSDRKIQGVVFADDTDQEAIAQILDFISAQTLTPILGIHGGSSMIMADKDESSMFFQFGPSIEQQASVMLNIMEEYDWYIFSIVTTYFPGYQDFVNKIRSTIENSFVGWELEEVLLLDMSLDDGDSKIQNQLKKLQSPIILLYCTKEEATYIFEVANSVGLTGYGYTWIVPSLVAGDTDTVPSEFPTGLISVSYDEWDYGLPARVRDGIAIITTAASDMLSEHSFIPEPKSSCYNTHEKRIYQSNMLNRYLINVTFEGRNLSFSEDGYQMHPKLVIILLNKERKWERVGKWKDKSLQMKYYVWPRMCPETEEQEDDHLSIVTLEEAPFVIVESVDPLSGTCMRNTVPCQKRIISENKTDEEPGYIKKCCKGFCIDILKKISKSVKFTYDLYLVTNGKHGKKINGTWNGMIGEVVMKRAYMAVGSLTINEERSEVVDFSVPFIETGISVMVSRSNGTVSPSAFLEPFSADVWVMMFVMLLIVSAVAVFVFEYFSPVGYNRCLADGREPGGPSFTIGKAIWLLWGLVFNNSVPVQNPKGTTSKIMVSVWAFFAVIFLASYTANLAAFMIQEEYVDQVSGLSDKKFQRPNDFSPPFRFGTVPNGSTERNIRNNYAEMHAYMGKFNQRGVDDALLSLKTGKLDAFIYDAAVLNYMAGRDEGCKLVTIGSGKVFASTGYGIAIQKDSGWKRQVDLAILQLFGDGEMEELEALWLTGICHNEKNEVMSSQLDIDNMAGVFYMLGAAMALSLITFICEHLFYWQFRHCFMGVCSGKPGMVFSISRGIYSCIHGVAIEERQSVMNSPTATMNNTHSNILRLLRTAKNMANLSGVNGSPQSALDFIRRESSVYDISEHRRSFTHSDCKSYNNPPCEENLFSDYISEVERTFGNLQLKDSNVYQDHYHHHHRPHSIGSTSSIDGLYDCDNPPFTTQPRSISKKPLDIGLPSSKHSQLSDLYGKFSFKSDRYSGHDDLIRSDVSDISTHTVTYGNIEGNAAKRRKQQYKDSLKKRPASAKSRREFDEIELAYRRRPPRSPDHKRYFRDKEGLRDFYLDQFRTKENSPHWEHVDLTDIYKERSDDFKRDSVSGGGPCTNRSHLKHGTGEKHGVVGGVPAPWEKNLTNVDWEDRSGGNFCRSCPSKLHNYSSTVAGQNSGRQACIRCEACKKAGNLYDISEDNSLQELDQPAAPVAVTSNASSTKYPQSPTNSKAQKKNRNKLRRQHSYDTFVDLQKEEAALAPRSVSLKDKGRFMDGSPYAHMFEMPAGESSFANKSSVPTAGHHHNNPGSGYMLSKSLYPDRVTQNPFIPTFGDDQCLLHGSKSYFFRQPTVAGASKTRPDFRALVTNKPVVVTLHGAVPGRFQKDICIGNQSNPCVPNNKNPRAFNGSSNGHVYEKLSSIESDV

In the case of `CS(=O)(=O)Nc1ccc2nc(CN3CCC(Cc4ccc(I)cc4)CC3)[nH]c2c1`, the Activity in [1] was found to be 104%; in series [3] it was 95.5%; in series [4] it was 92.8%; in series [5], 97%; in series [6] it was 93%; in series [7], 108%. For the same molecule, the values for the Activity in series [8], in [9] and in series [12] were 58.1%, 89.3% and 59%, respectively. In [2], the logD (usually lipophilicity at a set pH, counting ionised and neutral species) came out at 3.54. For the same molecule, in [10], the inhibitory constant (Ki) (in general, the dissociation constant of the complex between target and ligand, obtained from inhibition or displacement) was determined as 5.75 nM. Also, in [11], the logP – broadly, the decadic logarithm of the partition coefficient of the neutral form, usually between octanol and water – came out at 3.54.

`Oc1ccc2nc(CN3CCC(Oc4ccc(I)cc4)CC3)[nH]c2c1`: the logD in series [2] was 3.74. The Ki in [10] came out at 32.5 nM.
